Results on two compounds are retold here after ChEMBL document CHEMBL1144782, “Isoindolo[2,1-a]quinoxaline derivatives, novel potent antitumor agents with dual inhibition of tubulin polymerization and topoisomerase I” (2008).

Test [1] concerns Jurkat. The test is described as follows: Cell cycle arrest in human Jurkat cells assessed as accumulation at G1 phase at 62.5 nM after 24 hrs by flow cytometry. It is filed as functional. In short, it runs like this:
(§1)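 Exponentially growing Jurkat cells (5 × 105) were exposed to compound for 24 h. Cells were then fixed in ice-cold 70% ethanol, lysed with RNase A-containing buffer and stained with propidium iodide. DNA-content histograms from flow cytometry gave G1, S and G2/M fractions.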

In test [2] the test system is Jurkat. The test is described as follows: Cell cycle arrest in human Jurkat cells assessed as accumulation at G2/M phase at 62.5 nM after 24 hrs by flow cytometry. It counts as functional. In short, it runs like this: as §1
Background: A flow cytometer gives signals particle by particle.

Test [3] relates to Jurkat. As to the kind of experiment: Cell cycle arrest in human Jurkat cells assessed as accumulation at S phase at 62.5 nM after 24 hrs by flow cytometry. It counts as functional. The method, boiled down:
as §1

In test [4] the test system is Jurkat. The test is described as follows: Cell cycle arrest in human Jurkat cells assessed as accumulation at G1 phase at 125 nM after 24 hrs by flow cytometry. It is filed as functional. In short, it runs like this: as §1
For test [5], the system named is Jurkat. The test is described as follows: Cell cycle arrest in human Jurkat cells assessed as accumulation at G2/M phase at 125 nM after 24 hrs by flow cytometry. It counts as functional. The method, boiled down:
as §1

The subject of test [6] is Jurkat. The test is described as follows: Cell cycle arrest in human Jurkat cells assessed as accumulation at G1 phase at 250 nM after 24 hrs by flow cytometry. It counts as functional. The method, boiled down:
as §1

The test system of test [7] is Jurkat. As to the kind of experiment: Cell cycle arrest in human Jurkat cells assessed as accumulation at G2/M phase at 250 nM after 24 hrs by flow cytometry. It counts as functional. In short, it runs like this:
as §1

Test [8] has as its system Jurkat. The test is described as follows: Cell cycle arrest in human Jurkat cells assessed as accumulation at S phase at 250 nM after 24 hrs by flow cytometry. It is filed as functional. The method, boiled down: as §1
The subject of test [9] is Jurkat. As to the kind of experiment: Cell cycle arrest in human Jurkat cells assessed as accumulation at G1 phase at 500 nM after 24 hrs by flow cytometry. It counts as functional. The method, boiled down:
as §1

In test [10] the test system is Jurkat. The test is described as follows: Cell cycle arrest in human Jurkat cells assessed as accumulation at G2/M phase at 500 nM after 24 hrs by flow cytometry. It is filed as functional. In short, it runs like this: as §1
In test [11] the test system is Jurkat. As to the kind of experiment: Cell cycle arrest in human Jurkat cells at mitosis at 0.5 uM after 24 hrs. It is filed as functional. The method, boiled down:
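Exponentially growing Jurkat cells were exposed for 24 h, then pelleted at 400g for 5 min. Hypotonic KCl (75 mM, 4 °C) was applied for 20 min, followed by methanol–acetic acid (3:1) fixation and Giemsa staining. 400 cells per treatment were scored microscopically; mitotic index is the fraction with mitotic figures. Three independent experiments, mean ± SEM.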

Test [12] deals with A549. As to the kind of experiment: Disruption of tubulin network in human A549 cells assessed as disaggregation of microtubules at 2.5 uM […]. It counts as functional, cell-based.
Test [13] deals with A549. As to the kind of experiment: Disruption of tubulin network in human A549 cells assessed as disaggregation of microtubules at 5 uM […]. It is filed as functional, cell-based.
Another test deals with Tubulin (Sus scrofa) (UniProt P02554+P02550). The test is described as follows: Inhibition of pig brain tubulin polymerization at 5 uM.
Chain of Tubulin (Sus scrofa) (P02550 whole entry, looked up): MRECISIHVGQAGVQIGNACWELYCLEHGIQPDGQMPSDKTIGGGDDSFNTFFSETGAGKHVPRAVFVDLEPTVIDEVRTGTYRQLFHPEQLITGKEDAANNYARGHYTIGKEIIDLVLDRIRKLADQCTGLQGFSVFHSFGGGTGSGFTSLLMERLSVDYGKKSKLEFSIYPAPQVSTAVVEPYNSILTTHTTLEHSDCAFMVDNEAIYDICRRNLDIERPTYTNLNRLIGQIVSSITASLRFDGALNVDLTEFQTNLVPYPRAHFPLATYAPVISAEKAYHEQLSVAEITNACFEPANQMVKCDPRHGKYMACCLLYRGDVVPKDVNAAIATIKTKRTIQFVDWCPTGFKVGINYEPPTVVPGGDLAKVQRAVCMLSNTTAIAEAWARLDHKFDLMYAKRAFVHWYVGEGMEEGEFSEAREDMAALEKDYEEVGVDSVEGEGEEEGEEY
Chain of Tubulin (Sus scrofa) (P02554 whole entry, looked up): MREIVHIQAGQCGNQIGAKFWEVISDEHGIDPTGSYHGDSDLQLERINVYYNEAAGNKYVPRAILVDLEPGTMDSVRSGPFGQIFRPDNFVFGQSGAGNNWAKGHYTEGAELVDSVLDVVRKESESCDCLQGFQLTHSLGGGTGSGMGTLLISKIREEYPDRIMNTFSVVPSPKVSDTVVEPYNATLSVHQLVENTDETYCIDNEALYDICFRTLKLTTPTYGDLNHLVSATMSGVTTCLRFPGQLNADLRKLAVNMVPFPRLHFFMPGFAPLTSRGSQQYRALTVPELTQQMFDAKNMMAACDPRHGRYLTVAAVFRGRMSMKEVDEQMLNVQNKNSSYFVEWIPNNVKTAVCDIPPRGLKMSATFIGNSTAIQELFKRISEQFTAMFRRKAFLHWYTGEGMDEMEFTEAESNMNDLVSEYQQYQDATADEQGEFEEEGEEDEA
Another test relates to Salmonidae. The test is described as follows: Binding affinity to salmon testes DNA by spectrophotometric titration method. In short, it runs like this:
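Absorption titration of salmon testes DNA into a constant drug concentration at varying [drug]/[DNA] ratios. ETN buffer (10 mM Tris, 1 mM EDTA, 10 mM NaCl), pH 7.0, 25 °C. Scatchard isotherms were fitted to the McGhee–von Hippel model for intrinsic binding constant and site size.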

In test [14] the target is DNA topoisomerase 1 (Homo sapiens) (UniProt P11387). The test is described as follows: Inhibition of human topoisomerase 1-mediated relaxation of supercoiled pBR322 DNA at 200 uM by agarose gel electrophoresis. The method, boiled down:
(§2)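 Supercoiled pBR322 was incubated with 5 units of human topoisomerase I for 30 min at 37 °C in 50 mM Tris-HCl pH 7.8, 50 mM KCl, 10 mM MgCl2, 1 mM DTT, 1 mM EDTA, with drug 0.5–200 µM. Reactions were stopped with SDS and proteinase K, run on 1% agarose at 20 V overnight, stained with ethidium bromide, and bands quantified. Ethidium-containing gels were also run.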

Test [15] shares this target. As to the kind of experiment: Inhibition of human topoisomerase 1-mediated relaxation of supercoiled pBR322 DNA at 20 uM by agarose gel electrophoresis. The method, boiled down: as §2
The subject of test [16] is Jurkat. The test is described as follows: Effect on mitochondrial membrane potential depolarization in human Jurkat cells after 24 hrs by flow cytometry. It counts as functional, cell-based. The method, boiled down:
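Jurkat cells after 24 h exposure were loaded with JC-1 (1 µM in HBSS) for 10 min at 37 °C, washed and analyzed by flow cytometry. The percentage of cells with low mitochondrial potential was recorded.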

Test [17] has as its system Jurkat. The test is described as follows: Induction of apoptosis in human Jurkat cells assessed as activation of caspase 3 after 24 hrs by flow cytometry. It counts as functional, cell-based. The method, boiled down:
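Jurkat cells were exposed (500 nM) for 24 h, then harvested and incubated in HBSS with cell-permeable FITC-DEVD-fmk (caspase-3) or FITC-[…]-fmk (caspase-9) for 1 h at 37 °C. After washing, cells were read by flow cytometry on FL-1. Results are fold increase over control.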

Test [18] is described as follows: Antitumor activity against human HL60(TB) cells. It counts as functional, HL-60(TB). In short, it runs like this:
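Tested by the NCI in its in vitro disease-oriented human tumor cell line screen. Each cell line gave pGI50 (−log molar concentration for 50% net growth inhibition), pTGI (−log molar concentration for total growth inhibition) and pLC50 (−log molar concentration for 50% net cell death).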

Another test concerns K562. As to the kind of experiment: Antitumor activity against human K562 cells. It is filed as functional. The method, boiled down: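 Run by the NCI in its in vitro disease-oriented screen of about 60 human tumour cell lines. For each line it reports pGI50 (50% net growth inhibition), pTGI (total growth inhibition) and pLC50 (50% net cell death), each as –log molar concentration. Where an effect was not reached within the tested range, the highest tested concentration was used.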

In another test the test system is LoVo. The test is described as follows: Growth inhibition of human doxorubicin-resistant LoVo cells after 72 hrs by MTT assay. It counts as functional. In short, it runs like this: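 Growth inhibition by MTT after 72 h incubation. Resistant sublines: LoVoDoxo and MCF-7 MDR were kept in 0.1 µg/mL doxorubicin; CEMVbl-100 was selected against vinblastine. GI50 given as mean ± SEM of three independent experiments. Resistance index is resistant-line GI50 over parental GI50.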
(In general: Tetrazolium dyes change colour on reduction, which living cells bring about.)

Test [19] deals with Jurkat. As to the kind of experiment: Cell cycle arrest in human Jurkat cells assessed as accumulation at G1 phase at 32 nM after 24 hrs by flow cytometry. It is filed as functional. The method, boiled down:
as §1

The subject of test [20] is Jurkat. The test is described as follows: Cell cycle arrest in human Jurkat cells assessed as accumulation at G2/M phase at 32 nM after 24 hrs by flow cytometry. It counts as functional. In short, it runs like this: as §1
The subject of test [21] is Jurkat. The test is described as follows: Cell cycle arrest in human Jurkat cells assessed as accumulation at S phase at 32 nM after 24 hrs by flow cytometry. It counts as functional. In short, it runs like this: as §1
A further test relates to UO-31. The test is described as follows: Antitumor activity against human UO31 cells. It is filed as functional. The method, boiled down:
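NCI 60-cell-line screen. Parameters were GI50 (50% net growth inhibition), TGI and LC50, each reported as –log molar concentration. Where an effect was not reached within the tested range, the highest tested concentration was used in the calculation.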

[22] abbreviates: read-out: Log LC50 (the source's name) (converted).

As usually defined, the GI50 is the concentration at which growth is held to half of that of the control. A higher GI50 goes with lower sensitivity of the cells.

Calls of active or inactive are those of the source. The rule behind the calls is not given here.

Chain of DNA topoisomerase 1 (Homo sapiens) (P11387 whole entry): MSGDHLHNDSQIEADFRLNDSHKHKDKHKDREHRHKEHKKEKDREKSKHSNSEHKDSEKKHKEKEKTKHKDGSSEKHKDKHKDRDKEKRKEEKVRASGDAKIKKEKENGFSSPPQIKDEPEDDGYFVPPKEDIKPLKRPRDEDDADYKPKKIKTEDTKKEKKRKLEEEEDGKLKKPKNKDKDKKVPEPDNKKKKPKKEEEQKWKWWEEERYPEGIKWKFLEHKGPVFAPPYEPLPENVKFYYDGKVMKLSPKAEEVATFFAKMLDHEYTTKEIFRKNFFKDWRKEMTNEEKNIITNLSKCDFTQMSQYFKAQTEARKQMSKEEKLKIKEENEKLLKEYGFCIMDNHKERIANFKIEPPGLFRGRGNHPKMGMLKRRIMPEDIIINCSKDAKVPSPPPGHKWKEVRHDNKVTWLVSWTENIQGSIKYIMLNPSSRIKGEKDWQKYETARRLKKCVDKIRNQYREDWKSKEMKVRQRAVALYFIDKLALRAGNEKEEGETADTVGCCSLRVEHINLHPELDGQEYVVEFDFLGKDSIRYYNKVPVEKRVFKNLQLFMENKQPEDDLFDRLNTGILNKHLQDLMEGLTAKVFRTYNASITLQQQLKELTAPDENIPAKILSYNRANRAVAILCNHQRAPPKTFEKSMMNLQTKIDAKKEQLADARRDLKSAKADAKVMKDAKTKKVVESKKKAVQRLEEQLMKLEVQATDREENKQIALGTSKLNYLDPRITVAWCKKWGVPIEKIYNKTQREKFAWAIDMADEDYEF

Take `COc1ccc2c(c1)[nH]c(=O)c1c3ccccc3cn21`: the Activity worked out at 3.4% with Jurkat [1]; 43.1% in the test with Jurkat [2]; 53.5% in the test with Jurkat [3]; 2.2% in the test with Jurkat [4]; 59.2% in the test with Jurkat [5]; 0.6% with Jurkat [6]. The Activity is 55.2% in the test with Jurkat [7]; 44.2% in the test on Jurkat [8]; 0.1% in the test with Jurkat [9]; 50.9% in the test with Jurkat [10]; 50% in the test with Jurkat [11]; “Dose-dependent effect” in the test with Jurkat [16]. Besides, the values for the Activity in the test with Jurkat [19], with Jurkat [20] and in the test on Jurkat [21] were 27.1%, 28.8% and 44.1%, respectively. Also, the result (with A549 [12]; in the test with A549 [13]; on Tubulin (Sus scrofa); in test [14]; in test [15]; in the test on Jurkat [17]) was Active. Moreover, the K in the test on Salmonidae was 2.7 10^5/M. Besides, the 50% growth inhibitory concentration (GI50) was 0.0115 µM in [18] (HL-60), 0.00891 µM in the test on K562 and 0.13 µM with LoVo. Moreover, the CC50 in [18] (HL-60, read-out: Log LC50 (the source's name) (converted)) was 3.55 µM; with K562 (setting [22]), 5.13 µM. In addition, the TGI in test [18] (HL-60, read-out: pTGI (converted)) was 0.0603 µM; in the test on K562 (read-out: pTGI (converted)), 1.02 µM.

Regarding `O=c1[nH]c2ccccc2n2cc3ccccc3c12`, growth in the test with UO-31 was halved (GI50) at 12.6 µM. Also, in the test on UO-31 (setting [22]), the CC50 was 56.2 µM. Also, in the test on UO-31 (read-out: pTGI (converted)), the TGI is 26.9 µM.
